For three compounds, Drug metabolism results are on record in ChEMBL document CHEMBL3525985, “Regiospecificity and stereospecificity of human UDP-glucuronosyltransferases in the glucuronidation of estriol, 16-epiestriol, 17-epiestriol, and 13-epiestradiol” (Drug Metab Dispos, 2013).

Type in all cases: ADME
The target of data set [1] is T1, UDP-glucuronosyltransferase 1A10 (Homo sapiens, UniProt Q9HAW8).
T1 sequence (Q9HAW8 whole entry): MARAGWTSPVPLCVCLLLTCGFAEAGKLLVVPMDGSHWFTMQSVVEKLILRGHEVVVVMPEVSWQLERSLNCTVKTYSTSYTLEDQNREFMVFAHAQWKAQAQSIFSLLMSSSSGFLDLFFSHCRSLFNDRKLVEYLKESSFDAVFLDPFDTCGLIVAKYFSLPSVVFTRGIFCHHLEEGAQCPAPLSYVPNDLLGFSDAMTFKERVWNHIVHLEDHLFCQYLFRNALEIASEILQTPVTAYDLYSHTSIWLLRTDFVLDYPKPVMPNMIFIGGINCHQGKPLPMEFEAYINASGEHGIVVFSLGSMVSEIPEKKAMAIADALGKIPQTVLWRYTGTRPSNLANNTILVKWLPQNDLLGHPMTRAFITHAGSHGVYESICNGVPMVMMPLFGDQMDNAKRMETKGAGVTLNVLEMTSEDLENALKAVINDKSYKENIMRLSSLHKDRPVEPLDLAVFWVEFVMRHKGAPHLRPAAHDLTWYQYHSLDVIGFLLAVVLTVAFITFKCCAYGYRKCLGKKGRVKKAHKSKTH
As to the kind of experiment: Drug metabolism assessed as human UGT1A10-mediated 13-epiestradiol-3-glucuronide formation at 200 uM after 15 to 60 mins by HPLC analysis in presence of UDPGA. The settings on record: recombinant enzyme. The essentials:
(§1)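 Screening at a single substrate concentration of 200 μM, in triplicate. The reaction used 5 or 50 µg of UGT-enriched insect cell membranes in 50 mM phosphate pH 7.4 with 10 mM MgCl₂ and 5 mM UDPGA, 10% final DMSO. Incubation was 15–60 min at 37°C. Perchloric acid stopped the reaction and supernatants were analysed by HPLC. Controls lacked UDPGA. Rates were normalized to relative UGT expression level.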

For data set [2], the target named is T2, UDP-glucuronosyltransferase 2A1 (Homo sapiens, UniProt P0DTE4).
T2 sequence (P0DTE4 whole entry): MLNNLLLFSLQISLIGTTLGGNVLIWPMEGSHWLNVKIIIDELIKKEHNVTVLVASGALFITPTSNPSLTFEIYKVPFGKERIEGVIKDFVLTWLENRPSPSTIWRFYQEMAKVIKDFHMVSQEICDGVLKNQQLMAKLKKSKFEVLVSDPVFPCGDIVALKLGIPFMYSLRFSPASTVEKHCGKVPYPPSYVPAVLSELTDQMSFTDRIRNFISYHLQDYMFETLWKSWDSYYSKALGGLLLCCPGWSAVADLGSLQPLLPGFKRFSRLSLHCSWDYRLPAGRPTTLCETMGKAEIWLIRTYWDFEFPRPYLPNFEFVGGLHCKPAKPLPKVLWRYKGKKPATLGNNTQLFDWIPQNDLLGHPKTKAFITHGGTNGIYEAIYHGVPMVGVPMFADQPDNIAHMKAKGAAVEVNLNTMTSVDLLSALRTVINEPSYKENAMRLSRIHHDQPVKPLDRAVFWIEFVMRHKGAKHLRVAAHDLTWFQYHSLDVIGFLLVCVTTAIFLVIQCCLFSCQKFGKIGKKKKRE
As to the kind of experiment: Drug metabolism assessed as recombinant human C-terminal His-tagged UGT2A1-mediated estriol-16-glucuronide formation after 15 to 60 mins by Michaelis-Menten equation analysis in presence of UDPGA. As to conditions: recombinant enzyme.

Data set [3] deals with T3, UDP-glucuronosyltransferase 1A1 (Homo sapiens, UniProt P22309).
T3 sequence (P22309 whole entry): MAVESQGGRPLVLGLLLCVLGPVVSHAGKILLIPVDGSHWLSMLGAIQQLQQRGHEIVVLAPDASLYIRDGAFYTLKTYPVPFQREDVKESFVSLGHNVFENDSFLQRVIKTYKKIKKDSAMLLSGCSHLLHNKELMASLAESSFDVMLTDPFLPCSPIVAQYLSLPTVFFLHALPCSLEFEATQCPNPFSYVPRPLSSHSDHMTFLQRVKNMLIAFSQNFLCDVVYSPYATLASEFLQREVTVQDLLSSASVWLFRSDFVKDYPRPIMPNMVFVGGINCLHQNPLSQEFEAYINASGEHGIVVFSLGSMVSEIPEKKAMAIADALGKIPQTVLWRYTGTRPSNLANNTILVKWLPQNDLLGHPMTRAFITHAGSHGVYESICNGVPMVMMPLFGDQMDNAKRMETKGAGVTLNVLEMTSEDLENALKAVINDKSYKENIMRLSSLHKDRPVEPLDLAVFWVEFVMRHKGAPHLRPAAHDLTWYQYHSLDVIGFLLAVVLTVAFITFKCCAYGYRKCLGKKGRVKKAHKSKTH
As to the kind of experiment: Drug metabolism assessed as recombinant human C-terminal His-tagged UGT1A1-mediated estriol-3-glucuronide formation at 200 uM after 15 to 60 mins by HPLC analysis in presence of UDPGA. The settings on record: recombinant enzyme. The essentials: as §1

For data set [4], the target named is T2, UDP-glucuronosyltransferase 2A1. As to the kind of experiment: Drug metabolism assessed as recombinant human C-terminal His-tagged UGT2A1-mediated 17-epiestriol-17-glucuronide formation at 5 mg after 5 hrs by NMR spectroscopic analysis in presence of UDPGA.
Data set [5] has as its target T4, UDP-glucuronosyltransferase 1A4 (Homo sapiens, UniProt P22310).
T4 sequence (P22310 whole entry): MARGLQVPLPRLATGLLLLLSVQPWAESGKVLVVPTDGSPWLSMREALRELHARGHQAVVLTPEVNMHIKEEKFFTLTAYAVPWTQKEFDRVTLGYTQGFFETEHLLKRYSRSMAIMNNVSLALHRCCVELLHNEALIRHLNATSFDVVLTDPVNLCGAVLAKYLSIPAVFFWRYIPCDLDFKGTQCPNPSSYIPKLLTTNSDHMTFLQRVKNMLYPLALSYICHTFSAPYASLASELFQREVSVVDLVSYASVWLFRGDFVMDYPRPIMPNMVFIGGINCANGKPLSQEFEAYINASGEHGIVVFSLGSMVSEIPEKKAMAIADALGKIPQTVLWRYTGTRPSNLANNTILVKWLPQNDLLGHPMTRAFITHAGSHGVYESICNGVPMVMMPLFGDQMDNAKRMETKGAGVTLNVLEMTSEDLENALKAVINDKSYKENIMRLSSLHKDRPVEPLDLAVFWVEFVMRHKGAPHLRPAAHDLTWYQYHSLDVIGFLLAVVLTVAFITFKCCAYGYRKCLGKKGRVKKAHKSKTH
In words: Drug metabolism assessed as recombinant human C-terminal His-tagged UGT1A4-mediated 17-epiestriol-16-glucuronide formation at 200 uM after 15 to 60 mins by HPLC analysis in presence of UDPGA. As to conditions: recombinant enzyme. The essentials:
as §1

On to `C[C@@]12CC[C@@H]3c4ccc(O)cc4CC[C@H]3[C@@H]1CC[C@@H]2O`, for which, in data set [1], the Drug metabolism result is “metabolite_detected”.
In the case of `C[C@]12CC[C@@H]3c4ccc(O)cc4CC[C@H]3[C@@H]1C[C@@H](O)[C@@H]2O` [ESTRIOL], the Drug metabolism in data set [2] is given as 4 pmol/min/mg; in data set [3], “metabolite_detected”.
With `C[C@]12CC[C@@H]3c4ccc(O)cc4CC[C@H]3[C@@H]1C[C@@H](O)[C@H]2O`, the Drug metabolism entry in data set [4] and in data set [5] was “metabolite_detected” in each case.
